High-throughput results (PubChem BioAssay)
PMI activator = increases human mannose-6-phosphate isomerase activity | P34949 | purified human PMI, coupled resazurin fluorescence, 20 min; hits give high values; 1 = vehicle control, 0 substrate-free wells | activation factor at 20 µM | 190,000 tested, 0.005% active;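 active means activation factor of 2 or more at 20 µM, relative to plate controls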
ABCB1 block = human ABCB1 inhibition, ABCG2 as counter-screen; CCRF-Adr cells, JC-1 efflux, flow cytometry; 190,000 tested, 0.067% active; inhibition, % at 6.6 µM; P08183; in the data active means inhibition above about 40%;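 further: 0% = vehicle and 100% = reference inhibitor; higher value means more JC-1 retained so stronger ABCB1 efflux block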
ABCG2 block = inhibitors of human ABCG2 transporter, ABCB1 counter-screen; inhibition, % at 6.6 µM; Q9UNQ0; IgMXP3 cells, JC-1 efflux, flow cytometry; 190,000 tested, 0.1% active;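 active means inhibition above 80%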;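 further: 0% = DMSO and 100% = nicardipine control wells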
Target sequence (Q9UNQ0 whole entry, looked up): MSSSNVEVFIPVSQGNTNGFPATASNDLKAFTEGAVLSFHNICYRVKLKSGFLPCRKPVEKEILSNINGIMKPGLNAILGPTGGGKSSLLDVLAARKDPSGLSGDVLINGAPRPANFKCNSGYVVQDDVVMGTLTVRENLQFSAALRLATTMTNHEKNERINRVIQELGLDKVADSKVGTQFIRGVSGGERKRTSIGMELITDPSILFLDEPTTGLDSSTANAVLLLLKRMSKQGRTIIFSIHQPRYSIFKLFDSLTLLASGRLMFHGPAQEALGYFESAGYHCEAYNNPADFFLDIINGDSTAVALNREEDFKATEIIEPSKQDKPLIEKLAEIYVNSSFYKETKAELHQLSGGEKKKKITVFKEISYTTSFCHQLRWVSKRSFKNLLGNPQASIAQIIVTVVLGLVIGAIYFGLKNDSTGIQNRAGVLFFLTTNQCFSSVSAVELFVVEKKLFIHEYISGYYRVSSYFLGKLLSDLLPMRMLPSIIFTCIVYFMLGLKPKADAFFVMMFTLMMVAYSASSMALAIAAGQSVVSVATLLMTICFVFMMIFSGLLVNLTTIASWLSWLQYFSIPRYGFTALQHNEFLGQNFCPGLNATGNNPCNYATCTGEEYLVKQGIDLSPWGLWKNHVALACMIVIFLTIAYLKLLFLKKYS
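Test system: IgMXP3 (ABCG2) plus far-red-tagged CCRF-Adr (ABCB1) cells. Reagent: JC-1 dye as substrate. Timing: 10 min exposure at 25 °C with rotation, no wash. Measured by: flow cytometric JC-1 green MFI at 530 nm. Read-out: percent efflux inhibition, scaled nicardipine 100% to DMSO 0%. Control set: nicardipine and DMSO wells.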
PMI act hi M6P = increases human PMI activity with near-saturating mannose 6-phosphate | P34949 | coupled PMI enzyme assay, resazurin fluorescence, 20 min; hits give high values; 1 = untreated enzyme, 0 = substrate-free blank | 190,000 tested, 0.34% active | AID 1216 | activation factor at 20 µM;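 active means activation factor of 2 or more at 20 µM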
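Material: human phosphomannose isomerase with PGI, G6PDH, diaphorase coupling enzymes; amount: PMI at 15 ng/mL final; also added: Mannose-6-phosphate 1.0 mM (near-saturating) plus 0.22 mM NADP+; incubation: enzyme reaction with compound 20 min at room temperature; signal: resorufin fluorescence (Ex 544/Em 590 nm) from resazurin via diaphorase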
ROMK mod = human ROMK K+ channel modulation, primary screen; AID 1918; P48048; 130,000 tested, 2% active; Tet-inducible ROMK, thallium flux fluorescence; actives lie on both sides; B-score at 10 µM;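 active means signal ratio slope over the read window, or its plate-corrected B-score, at least 3 SD from the plate mean, either direction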;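 further: B-score of the F/F0 ratio slope over 7 to 12 s after thallium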
KCC2 mod = modulates chloride dependent transport by human KCC2; KCC2 cells, thallium flux FluoZin-2 fluorescence; B-score of Tl+ flux slope (higher = more flux/activation; lower = inhibition) at 10 µM; 190,000 tested, 2.2% active; AID 1456;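 active means thallium flux slope and its plate-corrected score both differing from the plate sample mean at a set confidence after two filtering rounds, in either direction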;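 further: slope of fluorescence scaled to starting intensity during 10 to 20 s after thallium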
KCC2 secondary = KCC2 (human) modulation, secondary assay; 3,700 tested, 15% active; shares compounds with KCC2 mod; normalised thallium flux (F/F0 slope) at 10 µM; AID 1713; HEK293-KCC2, thallium flux, FluoZin2 fluorescence; hits give high values;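 active means thallium flux slope above the same plate's solvent-only control mean plus 3 SD; inconclusive means the two replicate wells disagree; inactive means no significant difference from solvent-only control wells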
KCC2 bumet counter = bumetanide-insensitive thallium flux in KCC2 cells with ouabain, counter-screen. shares compounds with KCC2 mod. normalized thallium flux at 10 µM. 3,700 tested, 49% active. HEK293-KCC2 + bumetanide/ouabain, thallium flux FluoZin2; hits give high values;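 active means thallium entry rate above the same plate's blocked-transporter control wells by more than 3 SD; inconclusive means the two repeat wells disagree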;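 further: raw slope of fluorescence over initial fluorescence between 10 and 20 s after thallium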
KCC2 secondary2 = confirmation of human KCC2 transport modulators | shares compounds with KCC2 mod | HEK293-KCC2, thallium flux FluoZin2 fluorescence; actives lie on both sides; F/F0 rise rate, 10–20 s post-thallium | normalized thallium flux at 10 µM | 3,700 tested, 23% active;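 active means thallium flux slope more than 3 SD above or below the plate's solvent-only control mean, mostly below; inconclusive means the two repeat wells disagreed; inactive means no significant shift from solvent-only controls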;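 further: raw slope with 0.1% DMSO as baseline and bumetanide as block control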
HEK293 Tl flux = parental HEK flux effect, counter-screen. 3,700 tested, 46% active. AID 1716. thallium flux rate (normalised fluorescence) at 10 µM. HEK293 parental cells, thallium flux FluoZin2, ouabain; baseline-ratio fluorescence slope, 10–20 s after thallium. shares compounds with KCC2 mod;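 active means thallium flux rate significantly above the same plate's solvent-only control wells, beyond their mean plus 3 SD; inconclusive means the two replicate wells gave conflicting results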
KCC2 ouabain = confirmation of human KCC2 modulators with ouabain. shares compounds with KCC2 mod. HEK293-KCC2, thallium flux FluoZin2 fluorescence; bidirectional: low = inhibitor, high = activator. raw Tl+ flux slope (below DMSO = inhibition, above = activation) at 10 µM. 3,700 tested, 48% active. AID 1717;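 active means thallium flux slope beyond 3 SD from same-plate DMSO control mean in most replicates, usually higher, sometimes lower; inconclusive means repeat tests gave conflicting results; inactive means no significant difference from controls in most replicates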;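 further: slope of initial-normalized fluorescence between seconds 10 and 20 after thallium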
HEK293 Tl flux2 = acts in parental HEK cells, second KCC2 counter-screen | shares compounds with KCC2 mod | thallium flux slope at 10 µM | 3,700 tested, 33% active | AID 1718 | HEK293 parental, thallium flux FluoZin-2 fluorescence slope;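 active means thallium flux slope above the same plate's solvent-control mean plus 3 SD in both duplicate wells; inconclusive means duplicate wells that disagreed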;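 further: run without ouabain in cells lacking the KCC2 cotransporter; slope of fluorescence scaled to its starting value between 10 and 20 s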
The depositor's hits bear a star; u = inconclusive; x = no result given. Hits are enriched below; roughly 3.3% of the tested compounds scored in any of these assays.

SMILES	PMI activator	ABCB1 block	ABCG2 block	PMI act hi M6P	ROMK mod	KCC2 mod	KCC2 secondary	KCC2 bumet counter	KCC2 secondary2	HEK293 Tl flux	KCC2 ouabain	HEK293 Tl flux2
CCCc1nc2c(o1)CC(CC(C)SCC)CC2=O (centres undefined)	1.1	0	4	1	0.66	4.9*	0.0062	0.0046	u	0.007	0.018	0.0092
COc1cc2ccccc2cc1C(=O)NC(=S)Nc1cc(C(=O)O)ccc1C	1	0	-1	1	1.1	-7*	0.008	0.0085*	0.033	0.0064	0.017*	0.01
COc1ccc(F)cc1S(=O)(=O)NC1CCCC1	1	1	4	1	0.44	-0.22	x	x	x	x	x	x
Cc1sc2ncnc(SCC(=O)NC(C)(C)C)c2c1C	0.9	-1	40	1	x	0.42	x	x	x	x	x	x
CSCCC(=O)N1C(C)CCCC1C(=O)O (centres undefined)	0.9	0	4	0.9	x	0.14	x	x	x	x	x	x
Cc1sc2ncnc(SCC(=O)N(C)C3CCS(=O)(=O)C3)c2c1C (centres undefined)	1	1	7	1	0.18	0.88	x	x	x	x	x	x
CCN(CC)S(=O)(=O)c1cccc(NC(=O)C(=O)c2c(-c3ccccc3)cc3ccccn23)c1	0.8	1	2	1	-0.33	-2.9*	0.0059	0.0037	0.027	0.0073	0.016	0.0099
COc1ccc(C(=O)NCc2ccc(-n3cccc3)cc2)cc1OC	0.9	1	20	0.9	0.38	-0.78	x	x	x	x	x	x
CCc1ccc(-c2nc(CN3CCC(C(=O)N4CCN(c5ccccn5)CC4)CC3)c(C)o2)cc1	0.9	1	1	1	-0.55	0.055	x	x	x	x	x	x
O=c1c2c(ncn2C2CCCC2)n(Cc2ccccc2)c(=O)n1CCOc1ccccc1	0.9	5	55	0.9	x	-0.091	x	x	x	x	x	x
O=C(N/N=C/c1ccc2cccc(OCc3ccccc3)c2n1)c1ccc(Cl)cc1	1	0	1	1	0.74	4.9*	0.022*	0.048*	0.031	0.014*	0.025*	u
O=C(O)c1cccc2c(-c3ccccc3)c(-c3ccccc3)[nH]c12	x	x	x	x	1.4	8.6*	0.0098	0.023*	0.036	u	u	0.012
COc1ccc(CCNc2oc(Cc3cccc4ccccc34)nc2C#N)cc1OC	0.7	1	10	0.8	x	-2.9	x	x	x	x	x	x
Cn1c(Cn2nnc3ccccc32)nnc1SCC(=O)Nc1nccs1	0.9	0	6	0.9	x	-0.069	x	x	x	x	x	x
CSC(=S)N/N=C/c1ccc(Br)cc1	1	-2	-5	1	2	68*	0.026*	0.088*	0.048*	0.037*	0.046*	0.038*
COc1ccc(OCCN2C(=O)NC(C)(c3ccc(C)cc3)C2=O)cc1 (centres undefined)	1.1	1	46	1.1	x	4*	0.0081	0.0054	0.034	0.0042	0.019	0.011
Cc1cc(O)c(C(C)C)cc1N=C1CSC(=O)N1	1	0	0	0.8	0.15	0.25	x	x	x	x	x	x
CCOC(=O)c1ccc(Oc2nc(NC)nc(OC)n2)cc1	1	0	5	1	-0.39	-4.2*	0.0089	0.0071	0.036	0.0045	0.02	0.011
Nc1nnc(CCOc2ccc(Cl)cc2)s1	1	1	5	0.9	x	0.15	x	x	x	x	x	x
CCN(CC)c1c([N+](=O)[O-])ncn1C	1	0	2	1	-1.8	x	0.011	0.0062	0.034	u	0.019	u
CC(C)c1nc(C(=O)N2CCCC(CCC(=O)N(C)CCc3ccccn3)C2)cs1 (centres undefined)	0.8	-1	-1	0.9	0.7	x	x	x	x	x	x	x
Cc1ccccc1-c1nc(CS(=O)(=O)CC(=O)NCc2ccccc2)c(C)o1	0.9	0	0	0.9	x	-5*	0.0053	0.0049	u	0.0073	u	0.011
CC(C)(CNC(=S)NCCc1ccccc1)CNC(=S)NCCc1ccccc1	0.9	0	7	0.9	-2.7	-5.1*	0.0076	0.0054	u	0.0058	0.013*	0.0094
CCOC(=O)NC(=S)Nc1ccc(C(C)(C)C)cc1Br	x	x	x	x	x	49*	0.0075	0.046*	0.042*	0.046*	0.052*	0.022*
S=c1[nH]nc(-c2ccc3ccccc3n2)n1-c1ccc(Cl)cc1	0.8	-1	-7	0.9	x	14*	0.0069	0.032*	0.043*	0.029*	0.037*	0.026*
CCOc1cc(CNCCc2ccc(S(N)(=O)=O)cc2)ccc1OCc1ccc(Cl)cc1	0.9	0	1	1	-1.1	-0.59	x	x	x	x	x	x
Fc1cccc(CN2CCN(Cc3nc(CCc4ccccc4)no3)CC2)c1	0.8	3	2	0.9	x	-0.29	x	x	x	x	x	x
O=C(NCCCN1CCOCC1)c1cccnc1SCc1ccccc1Cl	0.9	1	1	1	0.025	-0.59	x	x	x	x	x	x
O=C(NCc1ccccc1C(F)(F)F)C1CC(c2cc(C(F)(F)F)cc(C(F)(F)F)c2)=NO1 (centres undefined)	x	x	x	x	x	0.014	x	x	x	x	x	x
CCOc1ccc(/C=C2\SC(=S)N(NS(=O)(=O)c3ccccc3)C2=O)cc1OC	x	x	x	x	x	7*	u	0.028*	0.034	0.014*	u	0.018*
